# Screens (PubChem)
# Kir21 inh: Kir2.1 (mouse) channel inhibition | HEK293-Kir2.1, FluxOR thallium flux fluorescence; hits give low values | B-score at 10 µM | 0.85% of 310,000 active;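 active means fluorescence ratio B-score at or below minus 3 SD of library scores, with starting-brightness B-score within 2 SD, cut at about -4.2 in these data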;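 further: channel flux triggered by added potassium and thallium sulfate stimulus; B-score of peak minus minimum fluorescence over baseline after thallium stimulus; more negative B-score means stronger Kir2.1 block with less thallium influx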
# KCNK3 block: human KCNK3 channel inhibition, primary screen | O14649 | CHO-KCNK3 thallium flux, FluxOR fluorescence; hits give low values | B-score at 10 µM | 0.84% of 340,000 active | AID 602410;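 active means B-score under library mean minus 4 SD, starting fluorescence ratio at most library mean plus 5 SD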;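 further: more negative B-score means stronger inhibition of thallium flux through KCNK3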
# KCNK9 inh-1: inhibitors of human KCNK9 two-pore domain potassium channel; 1.2% of 310,000 active; HEK293 KCNK9, FluxOR thallium flux fluorescence; hits give low values; B-score at 10 µM; Q9NPC2;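 active means ratio B-score over 3 SD below the library mean, with starting fluorescence within 5 SD of its mean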;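 further: negative B-score means less thallium flux so channel inhibition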
# KCNQ1 inh: human KCNQ1 channel inhibition; P51787; CHO-K1 KCNQ1, FluxOR thallium flux fluorescence; hits give high values; B-score at 10 µM; 1.3% of 310,000 active;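 active means compounds whose thallium flux B-score, printed positive for inhibition, exceeds three library SD while starting fluorescence stays within three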;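 further: channel opened by potassium depolarization with thallium stimulus after 20 min compound exposure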
# hERG protect: compounds protecting human hERG from proarrhythmic drug block; activation (rescue from dofetilide block), less the hit threshold, % at 10 µM; Q12809; AID 1511; CHO-hERG, FluxOR thallium flux, dofetilide IC70 present; 0.51% of 310,000 active;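 active means activation above the mean of controls blocked by dofetilide plus 5 SD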;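 further: thallium influx through hERG after potassium depolarization seen as dye fluorescence rise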
# KCNQ1 pot: potentiates or activates the human KCNQ1 potassium channel | 0.35% of 310,000 active | B-score at 10 µM | CHO-K1 KCNQ1, thallium flux FluxOR fluorescence; hits give high values | P51787;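 active means fluorescence ratio B-score, a plate-corrected score, at least three library SD, with initial intensity B-score within 5 SD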
#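 Assay system: CHO-K1 cells stably expressing KCNQ1. Medium: assay buffer for compound exposure, DMSO matched across wells. Timing: 37 °C overnight plating, 90-min dark dye load, 20-min compound pretreatment. Signal: kinetic FluxOR fluorescence, 10 s baseline plus 110 s post-stimulus.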
# hERG inh: blocks human hERG, in counter-screen for Kir2.1 inhibitors; hERG-expressing cells, thallium flux; AID 2236; inhibition, % at 10 µM; shares compounds with Kir21 inh; 20% of 320 active;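 further: host cells are CHO cells stably expressing hERG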
# KCNK9 inh-2: human KCNK9 off-target activity of Kir2.1 blockers | inhibition, % at 10 µM | 5% of 320 active | shares compounds with Kir21 inh | KCNK9-expressing cells, ion flux inhibition
# Kir2-1 patch inh: mouse Kir2.1 inward rectifier channel inhibition. shares compounds with Kir21 inh. Kir2.1 cells, automated patch-clamp current inhibition. inhibition, % at 25 µM. 71% of 320 active. AID 463252
# KCNQ1 inh valid: human KCNQ1 channel inhibition, validation assay; inhibition, % at 10 µM; shares compounds with KCNQ1 inh; 93% of 1,600 active; KCNQ1 cell line, FluxOR thallium flux fluorescence;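 active means primary screen active, with duplicate mean exceeding buffer control mean plus 3 SD of buffer wells, cut at about 28% in these data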;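 further: 0% = buffer control ratio and 100% = XE991 inhibitor control ratio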
# CHO Tl flux: activity in parental CHO cells lacking KCNQ1. shares compounds with KCNQ1 inh. parental CHO-K1, FluxOR thallium flux fluorescence ratio; hits give low values; zero means no signal rise above baseline. fluorescence ratio (Tl flux) at 10 µM. 21% of 1,600 active;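 active means mean of duplicate thallium-flux fluorescence ratios in parental host cells more than 5 SD below the buffer control mean, cut at about 0.38 in these data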;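 further: ratio is peak minus minimum fluorescence divided by baseline fluorescence; actives read low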
# KCNQ1 ephys val: human KCNQ1 inhibition validated by electrophysiology; calls only at 10 µM; shares compounds with KCNQ1 inh; 20% of 490 active; KCNQ1-CHO cells, automated patch clamp current; AID 624120;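 active means KCNQ1 current drop exceeding 3 SD of negative control wells, seen in both duplicate runs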;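 further: steady state current during a 2 s step from -80 to +40 mV; negative values mean current inhibition and positive values mean potentiation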
# KCNQ2 inh: KCNQ1 inhibitor that also blocks rat KCNQ2 channel; shares compounds with KCNQ1 inh; AID 651746; 71% of 1,600 active; inhibition, % at 10 µM; KCNQ2 cells, FluxOR thallium flux fluorescence;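 active means mean percent inhibition of the KCNQ2 thallium signal more than 5 SD above the buffer-only control wells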;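 further: KCNQ2 expressed in CHO cells; 0% = buffer control wells and 100% = XE-991 inhibitor control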
# KCNQ1 KCNE1 spec: selectivity of KCNQ1 inhibitors: inhibition of human KCNQ1/KCNE1 channel; shares compounds with KCNQ1 inh; KCNQ1/KCNE1 cells, FluxOR thallium flux fluorescence; inhibition, % at 10 µM; 77% of 1,600 active; AID 652147;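 active means mean percent inhibition of duplicate wells above the buffer-only control mean plus 3 SD of those controls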;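 further: 0% = buffer only wells and 100% = XE-991 inhibitor control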
# KCNK9 block conf: confirmation of human KCNK9 potassium channel inhibitors | shares compounds with KCNK9 inh-1 | HEK293 KCNK9 cells, FluxOR thallium flux fluorescence | inhibition, % at 10 µM | 43% of 4,900 active | AID 492992;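 active means thallium signal inhibited by more than 5 SD of the compound-free buffer control wells, on both duplicate plates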;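 further: 0% = assay buffer control wells without compound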
# Kir21 sel: mouse Kir2.1 off-target activity of KCNK9 modulators | shares compounds with KCNK9 inh-1 | Kir2.1 cells, FluxOR thallium flux fluorescence | inhibition, % at 10 µM | 4% of 4,900 active | AID 492993;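 active means thallium signal drop more than 5 SD beyond the mean of the no-compound control wells, seen in both duplicate plates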;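 further: signal is fluorescence rise after thallium addition divided by baseline fluorescence; plate controls were assay buffer only for no effect and full block by chlorpromazine control for full effect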
# HEK293 Tl ctr: second check of KCNK9 modulator effects in non-induced HEK293 cells; shares compounds with KCNK9 inh-1; FluxOR thallium flux; inhibition, % at 10 µM; 40% of 4,900 active;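 active means thallium signal drop beyond 5 SD of the untreated control mean, on both duplicate plates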;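 further: plate controls were buffer only IC0 wells for no effect and SID17386958 at its maximal inhibitory level for full effect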
# KCNK3 confirm: human KCNK3 channel inhibition, confirmation assay; shares compounds with KCNK3 block; 99% of 2,400 active; ratio percent of control, % at 10 µM; AID 651638; CHO-KCNK3 thallium flux, FluxOR fluorescence; 0% buffer, 100% carvedilol maximal block;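 active means ratio percent of control, averaged over triplicates, above buffer control mean plus 5 SD, cut at about 64% in these data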;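 further: ratio is the fluorescence rise from min to max over baseline after thallium stimulus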
# KCNK3 uninduced: KCNK3 inhibitor counter-screen hit in non-induced cells; shares compounds with KCNK3 block; non-induced KCNK3 parental cells, FluxOR thallium flux; hits give low values; thallium flux ratio (lower = more inhibition) at 10 µM; 40% of 2,400 active; AID 651747;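 active means thallium flux ratio, averaged over three wells, more than 5 SD below the buffer control mean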;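 further: host cells are CHO cells without KCNK3 induction; ratio is peak minus trough fluorescence over baseline then normalized to buffer controls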
# Starred values were filed as active, the others as inactive; i = inactive; x = not tested or not shown; + = active, no number. Most compounds without a hit are left out; they make up all but 3.8% or so of the library. Unless noted, how the calls were made is not given here.
SMILES,Kir21 inh,KCNK3 block,KCNK9 inh-1,KCNQ1 inh,hERG protect,KCNQ1 pot,KCNQ1 inh valid,CHO Tl flux,KCNQ2 inh,KCNQ1 KCNE1 spec,others
COc1cccc(Nc2nc(NCC3CCCO3)c3ccccc3n2)c1 (centres undefined),-13*,i,i,6*,-30,i,82*,0.46,105%*,152%*,
CCOC(=O)c1cnn(-c2ccccc2)c1-n1cccc1C(=O)C(=O)N(CC)CC,-0.04,i,i,i,-12,i,x,x,x,x,
Cc1cccc(CN2C(=O)[C@@H]3Cc4c([nH]c5ccccc45)C(C)(C)N3C2=O)c1,-0.34,i,i,i,-8,i,x,x,x,x,KCNK9 block conf=i;Kir21 sel=i;HEK293 Tl ctr=i
COc1ccc(COC(=O)Nc2cc3c(C(F)(F)F)nn(C)c3s2)cc1,-0.52,i,i,i,-11,i,x,x,x,x,KCNK9 block conf=i;Kir21 sel=i;HEK293 Tl ctr=i
CCCCN1CC(=O)N2[C@H](c3ccc(Cl)cc3)[C@@H]3C(=O)N(CC)C(=O)[C@@H]3[C@]2(Cc2ccccc2)C1=O,0.09,i,i,i,-2,i,x,x,x,x,
Cc1nc(N(C)Cc2ccccc2)c2nnn(Cc3ccccc3)c2n1,0.96,i,i,i,-14,i,x,x,x,x,KCNK9 block conf=i;Kir21 sel=i;HEK293 Tl ctr=i
Cc1cc2cc3c(cc2nc1SCC(=O)N1c2ccccc2CC1C)OCO3 (centres undefined),1,i,i,6*,-4,i,100*,0.35*,78%*,90%*,
CN(CCCOc1ccccc1Br)Cc1ccccc1,-2.2,i,i,i,0,i,x,x,x,x,
COC(=O)c1ccccc1NC(=O)C12CC3CC(C1)CC(n1cnc(Cl)n1)(C3)C2,0.95,i,i,i,-17,i,x,x,x,x,KCNK9 block conf=i;Kir21 sel=i;HEK293 Tl ctr=i
Cc1cc(C)c(C(=O)CC(=O)c2ccccc2Cl)c(O)c1,-0.35,i,i,i,-5,i,x,x,x,x,
CN(C)CC/C=C1\c2ccccc2Sc2ccc(Cl)cc21,-8.1*,i,i,i,-14,i,x,x,x,x,hERG inh=58%*;KCNK9 inh-2=i;Kir2-1 patch inh=28%*;KCNK9 block conf=i;Kir21 sel=59%*;HEK293 Tl ctr=i
CCOC(=O)CSc1nc2ccccc2c(=O)n1Cc1ccco1,0.64,i,i,i,-8,i,x,x,x,x,
Cc1cccc(C)c1OCc1cc(C(=O)N2CCC(c3ccncc3)CC2)no1,-0.01,i,i,7*,-22,i,113*,0.52,69%*,35%*,KCNQ1 ephys val=i
S=C(c1ccc(-c2cccc(Cl)c2)o1)N1CCCCC1,0.12,i,-8.8*,6*,-9,i,92*,0.41,87%*,100%*,KCNQ1 ephys val=i;KCNK9 block conf=32%*;Kir21 sel=i;HEK293 Tl ctr=32%*
Cc1ccc(-c2nnn(C(C)C(=O)N3c4ccccc4CCc4ccccc43)n2)cc1 (centres undefined),-0.91,i,i,6*,-6,i,135*,0.42,92%*,162%*,KCNQ1 ephys val=i
Cc1ccc(SCc2ccc(C(=O)N3CCCCC3)cc2)cc1,0.86,i,i,i,-6,i,x,x,x,x,KCNK9 block conf=i;Kir21 sel=i;HEK293 Tl ctr=i
O=C(c1ccc2c(c1)N(Cc1ccccc1)CCS2)N1CCCCC1,-5.8*,-9.9*,i,i,-14,i,x,x,x,x,hERG inh=i;KCNK9 inh-2=i;Kir2-1 patch inh=i;KCNK3 confirm=124*;KCNK3 uninduced=0.13*
CCC(C)n1c(NC(=O)c2ccccc2)c(C#N)c2nc3ccccc3nc21 (centres undefined),-0.16,i,i,8*,-15,i,82*,0.44,64%*,i,
CCOc1ccc(Nc2nc(N(C)c3ccccc3)nc(N)c2[N+](=O)[O-])cc1,0.33,i,i,i,0,i,x,x,x,x,
COc1ccc(NC(=O)CN2CCN(C3c4ccccc4-c4ccccc43)CC2)c(OC)c1,-0.51,i,-17*,8*,-11,i,60*,0.42,79%*,98%*,KCNK9 block conf=38%*;Kir21 sel=i;HEK293 Tl ctr=34%*
CN(CC(=O)Nc1cccc(F)c1)C(=O)c1cn(-c2ccccc2)nc1-c1ccccc1,0.81,i,i,8*,-19,i,74*,0.42,74%*,93%*,
Cn1c(CN2CCCC(C(=O)c3ccc4c(c3)OCO4)C2)nc2ccccc21 (centres undefined),-1.2,i,i,i,-9,i,x,x,x,x,KCNK9 block conf=i;Kir21 sel=i;HEK293 Tl ctr=i
O=C(Nc1cc(Cl)cc(Cl)c1)C(c1ccccc1)N1CCCCC1 (centres undefined),0.57,i,i,8*,-8,i,120*,0.36*,122%*,114%*,
O=C(CCS(=O)(=O)c1ccccc1)Nc1nc2c(s1)COc1ccccc1-2,0.24,i,i,6*,-22,i,54*,0.51,59%*,54%*,
CCn1c(=NC(=O)C2COc3ccccc3O2)sc2c(OC)ccc(OC)c21 (centres undefined),0.4,-10*,-6.6*,7*,-15,i,80*,0.39,82%*,126%*,KCNK3 confirm=112*;KCNK3 uninduced=i
